Measurements published in ChEMBL document CHEMBL4402517, “Rational modification of Mannich base-type derivatives as novel antichagasic compounds: Synthesis, in vitro and in vivo evaluation” (Bioorg Med Chem, 2019).
Active and inactive are the calls of the source. No cut-off for these calls is given here.

Assays:
[1] = (§1) Toxicity in BALB/c mouse infected with Trypanosoma cruzi MHOM/Pe/2011/Arequipa;DTU 5 bloodstream trypomastigote assessed as decrease in serum uric acid level in chronic phase at 20 mg/kg/day, po administered for 5 consecutive days starting from day 70 post infection and measured at day 76 post infection relative to control; type: organism-based; design: scale not given: the % may be the effect or the level left; conditions: in vivo
Outline: (§2)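 Female BALB/c mice (10–12 weeks, 14–20 g; groups of three) were infected i.p. with 5 × 10^5 Arequipa bloodstream trypomastigotes. Dosing was oral at 20 mg/kg/day for 5 days, from day 8 pi (acute) or day 70 pi (chronic), as a 2 mg/ml suspension in 5% DMSO/0.5% HPMC; controls received vehicle. Cyclophosphamide 200 mg/kg i.p. was given at day 80 pi. Serum was collected 2 days post-treatment and at necropsy by cardiac puncture and compared with infected untreated controls.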

[2] = Genotoxicity in Salmonella typhimurium TA1535 harboring pSK1002 assessed as survival at 0.008 mg/ml in presence of Sprague-Dawley rat liver S9 fraction metabolic activation by SOS/umu assay relative to control; type: toxicity, subcellular; conditions: salmonella enterica subsp. enterica serovar typhimurium, read-out: Survival
Outline: (§3)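 Survival of S. typhimurium TA1535/pSK1002 exposed to a range of compound concentrations with or without S9 mix in 96-well format. Survival percentage measured as the cytotoxicity arm of the SOS/umu test. Concentrations with survival ≥80% are counted as non-cytotoxic.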

[3] = test system: Trypanosoma cruzi; assay: (§4) Antitrypanosomal activity against Trypanosoma cruzi MHOM/Pe/2011/Arequipa;DTU 5 bloodstream trypomastigotes infected in BALB/c mouse assessed as parasite-free stomach in acute phase at 20 mg/kg/day, po administered for 5 consecutive days starting from day 8 post infection followed by cyclophosphamide induced immunosuppression on day 80 post infection measured after day 100 post infection by PCR method relative to control; type: functional
Outline: (§5)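 Female BALB/c mice (10–12 weeks, three per group) were infected i.p. with 5 × 10^5 Arequipa bloodstream trypomastigotes. Dosing was oral, 20 mg/kg/day for 5 days, as a suspension in 5% DMSO/0.5% HPMC. Cyclophosphamide 200 mg/kg i.p. was given at day 80 pi. At necropsy (day 100) tissues were tested by PCR on the splice leader region (primers TC/TC1, 300 bp). Scored as x/3 mice positive.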

[4] = Inhibition of Trypanosoma cruzi MHOM/Pe/2011/Arequipa;DTU 5 epimastigote Fe-SOD
Outline: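 Fe-SOD excreted by exponentially growing T. cruzi Arequipa epimastigotes cultured in supplemented MTL at 28 °C. Protein quantified by Bradford. SOD activity measured by the Beyer–Fridovich method. IC50 from inhibition curves by nonlinear regression. Mean of three independent determinations ± standard deviation.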

[5] = Genotoxicity in Salmonella typhimurium TA1535 harboring pSK1002 assessed as survival at 0.008 mg/ml in absence of Sprague-Dawley rat liver S9 fraction metabolic activation by SOS/umu assay relative to control; type: toxicity; conditions: salmonella enterica subsp. enterica serovar typhimurium, read-out: Survival; outline: as §3
[6] = test system: Trypanosoma cruzi; assay: Antitrypanosomal activity against Trypanosoma cruzi MHOM/Pe/2011/Arequipa;DTU 5 epimastigote assessed as effect on D-lactate excretion at IC50 after 72 hrs by H NMR method relative to control; type: functional, organism-based
Outline: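 Cells were spun at 800 × g for 10 min and culture supernatants analysed by 1H NMR. Catabolite peaks were expressed as % variation versus untreated parasites.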

[7] = Genotoxicity in Salmonella typhimurium TA1535 harboring pSK1002 assessed as umu gene induction at 0.016 mg/ml in presence of Sprague-Dawley rat liver S9 fraction metabolic activation by SOS/umu assay relative to control; type: toxicity, subcellular; conditions: salmonella enterica subsp. enterica serovar typhimurium, read-out: FC
Outline: (§6)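 umu induction in S. typhimurium TA1535/pSK1002, with or without S9 mix, in 96-well format. β-galactosidase read colorimetrically with ONPG substrate. Output given as relative units and induction factor (IF). The run is valid if positive controls reach IF ≥2. A compound counts as genotoxic at IF ≥2 at a concentration giving ≥80% bacterial survival.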

[8] = Genotoxicity in Salmonella typhimurium TA1535 harboring pSK1002 assessed as umu gene induction at 0.004 mg/ml in presence of Sprague-Dawley rat liver S9 fraction metabolic activation by SOS/umu assay relative to control; type: toxicity, subcellular; conditions: salmonella enterica subsp. enterica serovar typhimurium, read-out: FC; outline: as §6
[9] = Selectivity index, ratio of IC50 for African green monkey Vero cells to IC50 for Trypanosoma cruzi TINF/CH/1956/Tulahuen;DTU 6 trypomastigote forms; type: toxicity; conditions: read-out: Selectivity Index
Outline: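 Bloodstream trypomastigotes were taken from BALB/c mice by cardiac puncture and diluted in RPMI with 10% FBS at 2 × 10^6/mL. They were incubated with 3.1–50.0 µM for 24 h at 37 °C in 5% CO2 and counted in a Neubauer chamber. Triplicate, at least three experiments; nonlinear regression.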

[10] = Genotoxicity in Salmonella typhimurium TA1535 harboring pSK1002 assessed as survival at 0.5 mg/ml in presence of Sprague-Dawley rat liver S9 fraction metabolic activation by SOS/umu assay relative to control; type: toxicity, subcellular; conditions: salmonella enterica subsp. enterica serovar typhimurium, read-out: Survival; outline: as §3
[11] = test system: Trypanosoma cruzi; assay: Antitrypanosomal activity against Trypanosoma cruzi MHOM/Pe/2011/Arequipa;DTU 5 epimastigote assessed as change in RNA level at IC50 measured after 72 hrs by acridine orange staining based flow cytometry relative to control; type: functional
Outline: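 They were stained with rhodamine 123 or acridine orange and analysed by flow cytometry. Index of variation = (TM−CM)/CM, from median fluorescence of treated (TM) and untreated (CM) parasites.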

[12] = Genotoxicity in Salmonella typhimurium TA1535 harboring pSK1002 assessed as survival at 0.001 mg/ml in presence of Sprague-Dawley rat liver S9 fraction metabolic activation by SOS/umu assay relative to control; type: toxicity, subcellular; conditions: salmonella enterica subsp. enterica serovar typhimurium, read-out: Survival
Outline: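 Salmonella typhimurium TA1535/pSK1002 was exposed to compounds at several concentrations with or without S9 mix, and bacterial survival % was measured. β-galactosidase induction was measured colorimetrically with ONPG substrate. Genotoxicity was counted where IF ≥ 2 at ≥80% survival; runs were valid if positive controls reached IF ≥ 2.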

[13] = Selectivity index, ratio of IC50 for African green monkey Vero cells to IC50 for Trypanosoma cruzi MHOM/Pe/2011/Arequipa;DTU 5; type: toxicity; conditions: read-out: Selectivity Index
Outline: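 SI = Vero IC50 / epimastigote IC50. Vero cells were grown in RPMI-1640 with 10% FBS, seeded at 0.8 × 10^4 cells/well, exposed to 10.0–200.0 µM for 72 h, then given MTT for 4 h. Epimastigotes were grown in MTL with 10% FBS at 28 °C, 5 × 10^5/mL, exposed to 6.3–50 µM for 48 h, then resazurin for 24 h (570/600 nm). IC50s came from nonlinear regression.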

[14] = test system: Trypanosoma cruzi; assay: Antitrypanosomal activity against Trypanosoma cruzi MHOM/Pe/2011/Arequipa;DTU 5 bloodstream trypomastigote infected in BALB/c mouse assessed as parasite-free spleen in chronic phase at 20 mg/kg/day, po administered for 5 consecutive days starting from day 70 post infection followed by cyclophosphamide induced immunosuppression on day 80 post infection measured after day 100 post infection by PCR method relative to control; type: functional; outline: as §5
[15] = Genotoxicity in Salmonella typhimurium TA1535 harboring pSK1002 assessed as umu gene induction at 0.125 mg/ml in absence of Sprague-Dawley rat liver S9 fraction metabolic activation by SOS/umu assay relative to control; type: toxicity; conditions: salmonella enterica subsp. enterica serovar typhimurium, read-out: FC; outline: as §6
[16] = test system: Trypanosoma cruzi; assay: as §4, with “trypomastigote” for “trypomastigotes”, “brain” for “stomach”; type: functional; outline: as §5
[17] = as §1, with “change” for “decrease”, “alkaline phosphatase” for “uric acid”; type: organism-based; conditions: in vivo; outline: as §2

SMILES: O=C(CCN1CCN(c2ccc(C(F)(F)F)cc2)CC1)c1ccc(O)cc1
- Activity [1]: <= 20%
- viability at 0.008 mg/ml [2]: 104%
- Activity [3]: 13%
- IC50 [4]: 4.3 µM
- viability at 0.008 mg/ml [5]: 133%
- Activity [6]: Active
- fold induction at 0.016 mg/ml [7]: 0.79
- fold induction at 0.004 mg/ml [8]: 0.77
- selectivity ratio [9]: 45.7
- viability at 0.5 mg/ml [10]: 124%
- Activity [11]: -4.2%
- viability at 0.001 mg/ml [12]: 106%
- selectivity ratio [13]: 4.7
- Activity [14]: 50%
- fold induction at 0.125 mg/ml [15]: 0.7
- Activity [16]: 13%

SMILES: O=C(Cn1ccnc1[N+](=O)[O-])NCc1ccccc1 [BENZNIDAZOLE]
- Activity [1]: <= 30%
- Activity [3]: 25%
- Activity [6]: Active
- selectivity ratio [9]: > 29.9
- Activity [11]: -4.7%
- Activity [17]: > 10%
- selectivity ratio [13]: > 7.6
- Activity [14]: 38%
- Activity [16]: 25%

SMILES: O=C(CCN1CCN(c2ccc(Cl)cc2)CC1)c1ccc(O)cc1
- viability at 0.008 mg/ml [2]: 109%
- Activity [3]: 50%
- IC50 [4]: 3.9 µM
- viability at 0.008 mg/ml [5]: 128%
- Activity [6]: Active
- fold induction at 0.016 mg/ml [7]: 0.84
- fold induction at 0.004 mg/ml [8]: 0.71
- selectivity ratio [9]: 49.6
- viability at 0.5 mg/ml [10]: 157%
- Activity [11]: -5.1%
- Activity [17]: > 10%
- viability at 0.001 mg/ml [12]: 106%
- selectivity ratio [13]: 5.6
- Activity [14]: 63%
- fold induction at 0.125 mg/ml [15]: 0.45
- Activity [16]: 50%
